# In ChEMBL document CHEMBL1138079 (J Med Chem, 2006):
# Key:
# SK-OV-3 [1] = test: Antiproliferative activity against human SKOV3 cells infected with 100 pfu/cell retrovirus after 18 hrs; type: functional, cell-based
# V79 [2] = test: Ratio for antiproliferative activity against NTR- V79 cells to NTR+ V79 cells after 1 hr; type: functional, cell-based, Cricetulus griseus
# Outline: (§1)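 Same stable NTR⁺ and vector-only NTR⁻ V79 pair, seeded 1000 cells/well and recovered 24 h. Cells exposed to drug for 1 h only, initially up to 100 µM, then given drug-free medium. SRB viability was read 3 days after drug addition. IC50 is the concentration giving 50% of control cell number; ratio is NTR⁻/NTR⁺.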
# V79 [3] = test: Antiproliferative activity against NTR expressing chinese hamster V79 cells after 1 hr; type: functional, cell-based, Cricetulus griseus; outline: as §1
# V79 [4] = test: Ratio for antiproliferative activity against NTR- V79 cells to NTR+ V79 cells after 72 hrs; type: functional, Cricetulus griseus
# Outline: (§2)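 V79 Chinese hamster fibroblasts: NTR⁺ cells stably transfected with a bicistronic NTR/puromycin-resistance vector and kept under puromycin selection; vector-only NTR⁻ controls. Seeded 1000 cells/well, recovered 24 h, then exposed to serially diluted drug for 3 days at 37 °C, initially up to 100 µM. SRB stain read at 570 nm. IC50 interpolated; ratio is NTR⁻/NTR⁺ IC50.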
# V79 [5] = test: Antiproliferative activity against NTR expressing chinese hamster V79 cells after 72 hrs; type: functional, cell-based, Cricetulus griseus; outline: as §2
# SK-OV-3 [6] = test: Antiproliferative activity against NTR expressing human SKOV3 cells […] after 18 hrs; type: functional, cell-based
# [7] = (§3) Half life in phosphate buffer at pH 7 at 37 degC assessed as reduction by Escherichia coli nitroreductase by NR assay; type: ADME; conditions: buffer
# Outline: (§4)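 Substrate at 0.2 mM with 1 mM NADH in 10 mM sodium phosphate buffer, pH 7.0, at 37 °C. Reaction started by adding 1.8 µg E. coli nitroreductase; 2 mM cysteine added for one compound. Aliquots taken at intervals, quenched with acetonitrile, frozen, then analysed by HPLC. Half-life calculated from substrate disappearance.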
# SK-OV-3 [8] = test: Antiproliferative activity against human SKOV3 cells after 18 hrs; type: functional, cell-based
# Outline: (§5)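 SKOV3 ovarian carcinoma cells stably transduced with a retroviral NTR vector and selected with 1 mg/mL G418, compared with parental SKOV3. Plated at 20 000 cells/well and allowed to adhere 24 h. Prodrug range given for 18 h, then replaced with drug-free medium. MTT survival read 2 days later. Ratio is NTR⁻/NTR⁺ IC50.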
# V79 [9] = test: Antiproliferative activity against chinese hamster V79 cells after 72 hrs; type: functional, cell-based, Cricetulus griseus; outline: as §2
# SK-OV-3 [10] = test: Ratio for antiproliferative activity against NTR- SKOV3 cells to NTR+ SKOV3 cells after 18 hrs; type: functional, Homo sapiens; outline: as §5
# SK-OV-3 [11] = test: Ratio for antiproliferative activity against NTR- SKOV3 cells to NTR+ SKOV3 cells infected with 100 pfu/cell retrovirus after 18 hrs; type: functional, Homo sapiens
# SK-OV-3 [12] = test: Ratio for antiproliferative activity against NTR- SKOV3 cells to NTR+ SKOV3 cells infected with 10 pfu/cell retrovirus after 18 hrs; type: functional, Homo sapiens
# nitroreductase = test: as §3; type: ADME; conditions: Escherichia coli, Escherichia coli nitroreductase in phosphate buffer; outline: as §4
# SK-OV-3 [13] = test: Antiproliferative activity against NTR expressing human SKOV3 cells after 18 hrs; type: functional, cell-based; outline: as §5
# V79 [14] = test: Antiproliferative activity against chinese hamster V79 cells after 1 hr; type: functional, cell-based; conditions: Cricetulus griseus, V79, 1 h; outline: as §1
# SK-OV-3 [15] = test: Antiproliferative activity against human SKOV3 cells infected with 10 pfu/cell retrovirus after 18 hrs; type: functional, cell-based; conditions: SK-OV-3, 18 h
Structure (SMILES),Ratio (V79 [2]),Ratio (V79 [4]),IC50 (V79 [5]; v79) [µM],IC50 (SK-OV-3 [6]; sk-ov-3) [µM],T1/2 [7] [min],Ratio (SK-OV-3 [10]),Ratio (SK-OV-3 [11]),"IC50 (SK-OV-3 [1]; Homo sapiens, SK-OV-3, 18 h) [µM]","IC50 (V79 [3]; Cricetulus griseus, V79, 1 h) [µM]","IC50 (V79 [5]; Cricetulus griseus, V79, 72 h) [µM]",half-life (nitroreductase) [min],"IC50 (SK-OV-3 [8]; Homo sapiens, SK-OV-3, 18 h) [µM]","IC50 (V79 [9]; Cricetulus griseus, V79, 72 h) [µM]","IC50 (SK-OV-3 [13]; Homo sapiens, SK-OV-3, 18 h) [µM]",IC50 (V79 [14]) [µM],further results
O=[N+]([O-])c1ccc(C2CCNP(=O)(N(CCCl)CCCl)O2)cc1 (racemic; cis),>290,29000,0.029,4.7,5.2,>440,150,–,–,–,–,–,–,–,–,IC50 (SK-OV-3 [1]; sk-ov-3): 680 µM; IC50 (V79 [3]; v79): 0.34 µM; IC50 (SK-OV-3 [8]; sk-ov-3): > 930 µM; IC50 (V79 [9]; v79): 832 µM
O=[N+]([O-])c1ccc(C2CCNP(=O)(N(CCCl)CCCl)N2)cc1 (racemic; trans),–,>2.1,48.3,–,4.2,–,–,–,–,–,–,–,–,–,–,IC50 (V79 [9]; v79): > 100 µM
NP(=O)(OCc1ccc([N+](=O)[O-])cc1)N(CCCl)CCCl (racemic),>10000,170000,–,–,–,>5600,>830,> 1000,0.01,0.0004,2.3,> 890,67,0.16,> 100,Ratio (SK-OV-3 [12]): >160; IC50 (SK-OV-3 [15]): > 1000 µM
O=[N+]([O-])c1ccc(C2CCOP(=O)(N(CCCl)CCCl)N2)cc1 (racemic; trans),–,>1.9,–,220,2.9,>4.8,>4.5,> 1000,–,51.5,–,> 1000,> 100,–,–,IC50 (SK-OV-3 [13]; sk-ov-3): 210 µM
O=[N+]([O-])c1ccc(C2CCOP(=O)(N(CCCl)CCCl)N2)cc1 (racemic; cis),–,>2.2,45.3,530,11.9,>1.9,>1.9,–,–,–,–,–,–,–,–,IC50 (SK-OV-3 [13]; sk-ov-3): 530 µM
O=[N+]([O-])c1ccc(C2CCNP(=O)(N(CCCl)CCCl)N2)cc1 (racemic; cis),–,12,4.6,–,–,–,–,–,–,–,6.4,–,56.8,–,–,–
O=[N+]([O-])c1ccc(C2CCNP(=O)(N(CCCl)CCCl)O2)cc1 (racemic; trans),>590,23000,–,–,–,270,>200,> 1000,0.17,0.027,3.9,570,608,2.1,> 100,"IC50 (SK-OV-3 [6]; Homo sapiens, SK-OV-3, 18 h): 5 µM"
O=P1(N(CCCl)CCCl)NC(OO)CCO1 (stereo not given) [PERFOSFAMIDE],–,1.1,–,–,–,–,–,–,–,2.7,–,–,3.1,–,–,–
NC(=O)c1cc(N2CC2)c([N+](=O)[O-])cc1[N+](=O)[O-] [TRETAZICAR],>320,7100,–,–,–,>400,>210,> 1000,0.31,0.036,5,> 790,254,2,> 100,Ratio (SK-OV-3 [12]): 12; IC50 (SK-OV-3 [15]): 625 µM
